In the library only some 1.3% were active in any assay of this set; here they are far more common.
GASC-1 inh: human JMJD2C demethylase inhibition | Q9H3R0 | inhibition, % at 2.35 µM | actives 0.069% (n = 330,000) | GST-JMJD2C(1-420) H3K9me3 demethylation, DELFIA europium | AID 2099;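 active means more than half of a compound's replicate wells show inhibition beyond 50%, single wells judged on their own value; inconclusive means some, but no more than half, of replicates pass 50% inhibition; inactive means no replicate passes 50% inhibition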;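 further: signal counts dimethyl H3K9 product captured on neutravidin plate; 0% = median of DMSO wells and 100% = 0.3 times that DMSO median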
Furin inhibitor: inhibitors of human furin; P09958; purified furin, fluorogenic substrate cleavage; inhibition, % at 20 µM or 30 µM; actives 0.061% (n = 220,000); in the data active means inhibition above about 25%
EP2 mod: EP2 receptor (human) modulation; EP2-expressing cells, cAMP HTRF FRET, PGE2 co-stimulation; actives 0.83% (n = 260,000); induction, % at 25 µM; P43116;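 active means compounds whose cAMP rise, as percent of the full-agonist control response, exceeds 60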;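 further: rat C6 glioma line stably carrying human EP2 under a CMV promoter; the protocol text gives 20 µM as final concentration; 100% = response of wells given 1 µM PGE2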
Target sequence (P43116 whole entry, looked up): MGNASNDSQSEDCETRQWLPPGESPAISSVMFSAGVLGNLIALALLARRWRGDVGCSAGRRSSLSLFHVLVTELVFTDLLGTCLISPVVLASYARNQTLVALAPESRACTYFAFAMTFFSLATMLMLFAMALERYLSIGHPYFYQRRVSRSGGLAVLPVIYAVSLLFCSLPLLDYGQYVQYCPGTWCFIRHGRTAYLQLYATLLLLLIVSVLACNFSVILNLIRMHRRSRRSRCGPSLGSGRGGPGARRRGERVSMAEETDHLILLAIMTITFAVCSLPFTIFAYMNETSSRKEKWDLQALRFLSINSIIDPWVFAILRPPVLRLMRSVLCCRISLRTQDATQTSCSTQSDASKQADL
NR2E3 ag-1: NR2E3 (human) agonism. inhibition of corepressor binding, % at 4.78 µM. Q9Y5X4. AID 2300. GST-NR2E3/biotin-RetCOR TR-FRET, 1536-well. actives 0.12% (n = 320,000);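 active means percent inhibition above the cutoff of mean plus 3 SD of all tested compounds, set per screening campaign, cut at about 20% in these data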;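 further: 0% = DMSO wells and 100% = biotin wells as full block of FRET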
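Material: NR2E3–RetCOR corepressor complex | Quantity: 1.35 nM GST-tagged NR2E3 final | Schedule: 5 h at 4 °C | Replication: Singlicate compound wells | Reagent: RetCOR corepressor, biotinylated, 7 nM | Controls: Biotin wells as high control, 0.6% DMSO wells as low control | Signal: TR-FRET, Eu(K)-anti-GST donor, streptavidin-D2 acceptor, ex 340, em 617/671 nm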
NR2E3 ag-2: agonists of human NR2E3 nuclear receptor. CHO-S Gal4-NCOR/VP16-NR2E3 two-hybrid, luciferase. inhibition of corepressor binding, % at 3.98 µM. actives 0.35% (n = 360,000). AID 602229;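 active means inhibition above the mean of all tested compounds plus 3 SD, cut at about 70% in these data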;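 further: 0% = DMSO with NR2E3 transfected cells and 100% = cells lacking NR2E3 construct; higher means lower luciferase signal from less NR2E3 corepressor binding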
EP2 antag: blocks the human prostaglandin E2 receptor EP2; C6 glioma cells expressing human EP2, cAMP TR-FRET; cells stimulated with saturating PGE2; actives 0.52% (n = 260,000); P43116; inhibition, % at 25 µM;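 active means percent inhibition above 40 after rounding to a whole number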;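 further: rat C6 glioma host cells with rolipram phosphodiesterase inhibitor present; the protocol text gives 20 µM as final concentration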
* = called active by the depositor; u = inconclusive; x = no result shown; ! = repeats disagree.

SMILES | GASC-1 inh | Furin inhibitor | EP2 mod | NR2E3 ag-1 | NR2E3 ag-2 | EP2 antag
Cc1nn(C)cc1S(=O)(=O)NCCNC(=O)c1ccccn1 | x | x | -74 | x | x | 6
Cc1ccc([C@H]2C(C(=O)O)=CC[C@@H](c3ccc(C)cc3)N2S(=O)(=O)c2ccccc2C)cc1 | x | x | x | x | 2 | x
O=C(NCC1(c2ccccc2)CCCC1)C1(c2ccccc2)CCCC1 | -27 | -19 | 62* | 0 | -9 | 3
CCN(CC)C(=O)CSc1nnc2c3cc(OC)ccc3n(C)c2n1 | x | x | -1 | x | x | 9
Cc1ccccc1NC(=O)/C=C/c1ccc([N+](=O)[O-])s1 | -3 | -19 | -15 | 0 | 85* | 6
CC(C)n1c(=O)n(Cc2cc3c(cc2Cl)OCO3)c2cccnc21 | x | x | 20 | x | x | x
O=C(NCCN1CCC(O)(c2ccc(F)cc2)CC1)C1CC1 | x | x | -9 | x | x | 4
Nc1ccccc1-c1n[nH]c(=S)s1 | x | -26 | 0 | x | -62 | 67*
S=C1SCN(C2CCCCCCCCCCC2)CN1C1CCCCCCCCCCC1 | x | x | 12 | x | x | 41*
CCOc1ccc(C(=O)N2CCC(c3nc4ccc(C)cc4[nH]3)CC2)cc1 | x | x | -27 | x | x | 8
O=C(Nc1cccc(Cn2cccn2)c1)c1cc2c(s1)CCCC2 | 6 | 26* | -14 | -1 | -128 | 3
CCC(C)Oc1nc(C)cc(C)c1S(=O)(=O)c1ccccc1C (stereo unspecified) | 1 | -5 | 64* | 3 | -48 | 12
O=C1/C(=C/c2ccncc2)SC(=S)N1Cc1ccccc1 | 10 | -8 | -22 | 0 | -12 | 44*
Cc1ccc(C)c(CN2C(=O)C3(OCCCO3)c3ccccc32)c1 | 26 | -19 | 62* | 0 | 18 | 8
CC(C)COC(=O)c1cccc2c1-c1ccccc1/C2=N\O | 20 | -19 | 63* | 3 | 15 | x
Cn1c(CN2CCOCC2)nnc1SCC(=O)Nc1cccc(Cl)c1Cl | x | x | -7 | x | x | 12
COc1ccc(NC(=O)CSc2nc(N)c(C(=O)Nc3ccc(N(C)C)cc3)s2)cc1 | 1 | -18 | -20 | -1 | -37 | 6
COc1ccc(CCC(=O)Nc2cccc(S(=O)(=O)N3CCCCCC3)c2)cc1OC | 6 | x | x | 2 | -15 | x
Cc1ccc2c(c1)c1c3n2CCCNC3CCC1 (stereo unspecified) | 86* | -33 | -9 | 0 | 17 | 4
COc1ccc(NC(=O)N(C2CCCCC2)C(C)c2ccco2)c(OC)c1 (stereo unspecified) | 6 | -15 | 61* | 1 | 4 | 7
CCN(CC)CCn1c(=S)[nH]c2ccccc2c1=O | 6 | -18 | 0 | -1 | -13 | 4
Oc1c(CN2CCN(c3ccccn3)CC2)cc(Cl)c2cccnc12 | -26 | -20 | -8 | 0 | 79* | 11
CC1(C(=O)Nc2ccc3[nH]ncc3c2)CCN1C(=O)CCc1ccccc1 (stereo unspecified) | x | x | x | x | 25 | x
COc1ccc(C2(NC(=O)Cc3ccc(-n4cnnn4)cc3)CCCCC2)cc1 | x | x | -52 | x | x | 0
COc1ccc(NC(=S)N(Cc2ccco2)Cc2cc3ccc(OC)cc3[nH]c2=O)cc1 | x | x | -53 | x | x | 13
SMILES | GASC-1 inh | Furin inhibitor | EP2 mod | NR2E3 ag-1 | NR2E3 ag-2 | EP2 antag
Cc1cc(C)nc(NCc2ccc(Cl)cc2)n1 | 68* | x | 30 | 0 | 1 | 9
Cc1ccccc1C(=O)Nc1sc2c(c1C(=O)NCC1CCCO1)CCCC2 (stereo unspecified) | x | x | 41 | x | x | 18
Cc1cc(C2(c3ccc(O)c(C)c3)C(=O)Nc3ccccc32)ccc1O | -9 | -22 | 61* | 0 | -11 | 6
COc1cc2c(C(=O)O)c(C)n(-c3ccccc3)c2c2ccccc12 | -4 | -13 | 44 | 3 | -23 | 11
CCOc1ccc2nc(SCC(=O)Nc3cccc4ccccc34)c(C#N)cc2c1 | x | x | 4 | x | x | 7
CCc1nnc(NS(=O)(=O)c2ccc(NC(=S)NC(=O)/C=C/c3ccc(OC)cc3)cc2)s1 | 11 | -19 | -9 | 1 | 3 | 104*
CCC(C)Sc1nc2c(c(=O)n(C)c(=O)n2C)n1Cc1ccc(Cl)cc1 (stereo unspecified) | x | x | 70* | x | x | 7
CCc1c(C)sc(NC(=O)c2cc(-c3ccc(C)cc3)on2)c1C#N | x | x | -9 | x | x | 7
CCN1/C(=C/c2ccc3cc(OC)ccc3[n+]2CC)Sc2cc(C)ccc21 | x | x | -94 | x | x | 64*
CCOCCCNC(=O)c1cc(-c2cccnc2)nc2ccc(S(=O)(=O)N3CCC(C)CC3)cc12 | -2 | x | x | -6 | -28 | x
CCCn1c(SCC(=O)Nc2ccccc2N2CCCCC2)nc2c1c(=O)n(C)c(=O)n2C | -1 | -22 | 78*! | 1 | -10 | 22
c1ccc(B2OC[C@@H]3OB(c4ccccc4)O[C@H]([C@@H]4COB(c5ccccc5)O4)[C@H]3O2)cc1 | x | x | 13 | x | x | 41*
Cc1ccc2[nH]c(=O)c(C(c3nnnn3C3CCCCC3)N3CCCc4ccccc43)cc2c1 (stereo unspecified) | x | x | 26 | x | x | 5
CCC(C)(C)NC(=O)CN(C(=O)CCC(=O)Nc1cc(C)ccn1)c1cccc(C)c1C | x | x | -11 | x | x | 4
O=C(O)c1cccc(S(=O)(=O)Nc2ccccn2)c1 | x | x | -36 | x | x | 63*
CCOC(=O)n1c(=O)n(Cc2cccc(C)c2)c2ccccc21 | 4 | -14 | 64* | 2 | -9 | 7
CC1(C)CC(=O)C(C=Nc2cccc(/N=C/C3=C(O)CC(C)(C)CC3=O)n2)=C(O)C1 | u | -1 | 14 | x | x | x
CCOC(=O)c1cnc(-n2nc(C)cc2C)nc1NCc1ccc2c(c1)OCO2 | -22 | -25 | 56 | 2 | 82* | 4
O=C1c2ccccc2-c2ccc(N=[N+]([O-])c3ccc4c(c3)C(=O)c3ccccc3-4)cc21 | x | x | 0 | x | x | 51*
Cc1cccc(NC(=O)c2c(-c3ccccc3)noc2C)n1 | -11 | -25 | -55 | -1 | -3 | 43*
CNc1nc(Cl)c(SC)c(N2CCOCC2)n1 | 4 | -7 | -5 | 3 | -27 | 4
COc1ccc(CN(Cc2cncn2C)CC2CCCO2)cc1OC (stereo unspecified) | x | x | 12 | x | x | 5
Cc1nc2ccccc2nc(C)c1=NOCc1cccc(Cl)c1 | -5 | -25 | -4 | -2 | -117 | 5
Cc1ccc(C(=O)CSc2nc3ccccc3o2)cc1C | x | x | 22 | x | x | 5
N#C/C(=C/c1ccncc1)c1nc2ccccc2s1 | -2 | 2 | -97 | 1 | -53 | 9
Nc1ccc(-c2nn3cnnc3s2)cc1 | x | x | -29 | x | x | 9
CN(C)CCCN(Cc1cc2cc3c(cc2[nH]c1=O)OCO3)C(=O)Nc1cccc(Cl)c1 | x | x | -48 | x | x | 15
CCCn1c(-c2ccccc2N)n[nH]c1=S | x | x | -1 | x | x | 12

Screening results deposited in PubChem BioAssay by several laboratories.
